Results reported in PMC3513709 (The Biochemical journal, 2012).
Changes are numbered by the printed parent chain.

Assays:
[1] = target: hCHT (human chitotriosidase) (Homo sapiens, UniProt Q13231); experiment: Chitinase activity assay, steady-state kinetics; format: biochemical
In short: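 Human chitotriosidase at 2 nM final with fluorigenic 4MU-(GlcNAc)3 in 0.2 M Na2HPO4/0.1 M citric acid pH 5.5, incubated 60 min at 37°C. Quenched with 3 M glycine/NaOH pH 10; 4MU product read at ex 360/em 460 nm. Reactions run in triplicate, with no-enzyme readings subtracted. Km and kcat from steady-state fit, means ± S.E.M. of three independent experiments.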

[2] = target: T1, YKL-39 S143D/I145E active mutant (Homo sapiens, UniProt Q15782, I145E/S143D); experiment: Chitinase activity assay, steady-state kinetics and inhibition; format: biochemical
T1 sequence (Q15782 27-390 S143D/I145E): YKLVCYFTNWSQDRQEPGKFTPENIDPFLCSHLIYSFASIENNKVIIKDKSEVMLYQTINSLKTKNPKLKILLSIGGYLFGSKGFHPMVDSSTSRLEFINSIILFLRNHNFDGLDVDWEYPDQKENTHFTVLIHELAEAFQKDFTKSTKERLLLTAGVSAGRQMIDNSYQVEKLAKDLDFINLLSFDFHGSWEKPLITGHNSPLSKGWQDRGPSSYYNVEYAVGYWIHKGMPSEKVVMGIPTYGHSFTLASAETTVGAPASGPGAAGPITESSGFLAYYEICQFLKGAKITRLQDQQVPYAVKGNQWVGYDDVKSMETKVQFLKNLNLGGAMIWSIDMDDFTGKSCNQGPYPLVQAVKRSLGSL
In short: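 S143D/I145E mutant was secreted from methanol-induced Pichia pastoris GS115 and purified by CM-Sepharose and size exclusion. 20 nM enzyme with 4MU-(GlcNAc)3 in 0.2 M Na2HPO4/0.1 M citric acid pH 5.5, 60 min at 37°C. Quenched with 3 M glycine/NaOH pH 10; read at ex 360/em 460 nm. Triplicates, no-enzyme blank subtracted. Kinetic parameters from curve fit over three independent experiments; Ki by non-linear regression.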

[3] = target: T2, YKL-39 (Homo sapiens, UniProt Q15782); experiment: Glycan array screen; format: binding; settings: AlexaFluor 488-labelled YKL-39, array of 264 glycans
T2 sequence (Q15782 27-390): T1 sequence (Q15782 27-390 S143D/I145E) with D117S, E119I
In short: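 Amino-linked natural and synthetic glycans were printed on modified glass slides, six replicates each. Dye-labelled protein was applied for 1 h at room temperature. Slides were spun dry and scanned at ex 495/em 520 nm. Means ± S.D. of four observations.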

[4] = test system: hAMCase; settings: cited from earlier work

Chain of hCHT (human chitotriosidase) (Q13231 22-466): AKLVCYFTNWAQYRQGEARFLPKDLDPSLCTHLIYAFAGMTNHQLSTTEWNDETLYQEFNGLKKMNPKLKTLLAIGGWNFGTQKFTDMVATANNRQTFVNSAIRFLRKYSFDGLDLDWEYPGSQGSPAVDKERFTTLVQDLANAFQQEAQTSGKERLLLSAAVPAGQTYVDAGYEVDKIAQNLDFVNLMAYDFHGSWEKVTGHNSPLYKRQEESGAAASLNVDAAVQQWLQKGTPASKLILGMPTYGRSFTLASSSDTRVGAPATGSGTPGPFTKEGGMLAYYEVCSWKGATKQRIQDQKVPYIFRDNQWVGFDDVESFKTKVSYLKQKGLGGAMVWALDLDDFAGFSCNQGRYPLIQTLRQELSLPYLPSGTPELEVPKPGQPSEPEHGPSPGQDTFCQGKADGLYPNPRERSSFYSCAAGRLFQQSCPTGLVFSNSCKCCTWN

CC(=O)N[C@H]1[C@H](Oc2ccc3c(C)cc(=O)oc3c2)O[C@H](CO)[C@@H](O[C@@H]2O[C@H](CO)[C@@H](O[C@@H]3O[C@H](CO)[C@@H](O)[C@H](O)[C@H]3NC(C)=O)[C@H](O)[C@H]2NC(C)=O)[C@@H]1O [4MU-(GlcNAc)3, 4-methylumbelliferyl-β-D-N,N′,N′’-triacetylchitotriose]
kcat ([1]; fluorigenic pseudosubstrate, pH 5.5, 37°C): 15.7 ± 0.3 s⁻¹
Km ([1]; read-out: Michaelis constant (Km), fluorigenic pseudosubstrate, pH 5.5, 37°C): 53 ± 3 µM
kcat ([2]; YKL-39 S143D/I145E, fluorigenic pseudosubstrate, pH 5.5, 37°C): 0.02 ± 0.0002 s⁻¹
Km ([2]; read-out: Michaelis constant (Km), YKL-39 S143D/I145E, fluorigenic pseudosubstrate, pH 5.5, 37°C): 9 ± 1 µM

CC(=O)N[C@H]1[C@H](O[C@H]2[C@H](O)[C@@H](NC(C)=O)[C@H](O[C@H]3[C@H](O)[C@@H](NC(C)=O)C(O)O[C@@H]3CO)O[C@@H]2CO)O[C@H](CO)[C@@H](O[C@@H]2O[C@H](CO)[C@@H](O[C@@H]3O[C@H](CO)[C@@H](O[C@@H]4O[C@H](CO)[C@@H](O)[C@H](O)[C@H]4NC(C)=O)[C@H](O)[C@H]3NC(C)=O)[C@H](O)[C@H]2NC(C)=O)[C@@H]1O (stereo partly drawn) [(GlcNAc)6, chitohexaose]
binding to YKL-39 in glycan array (relative fluorescence) [3]: strongest binders

Cn1cnc2c1c(=O)n(CCCn1c(=O)c3[nH]cnc3n(C)c1=O)c(=O)n2C [bisdionin F]
activity against hAMCase [4]: submicromolar
selectivity for hAMCase over hCHT [4]: selectivity over hCHT

CCc1nc2c([nH]1)c(=O)n(CCCn1c(=O)c3c(ncn3C)n(C)c1=O)c(=O)n2C [bisdionin G, 1-{3-[3,7-dimethyl-2,6-dioxo-2,3-dihydro-6H-purin-1(7H)-yl]propyl}-8-ethyl-3-methyl-1H-purine-2,6(3H, 7H)-dione]
Ki [2]: 120 ± 2 µM

(GlcNAc)5
binding to YKL-39 in glycan array (relative fluorescence) [3]: strongest binders
